High-throughput results from PubChem.
The list is not random: actives were taken first. Their share in the collection is about 3.7%.
SR-BI DiI-HDL act: enhances SR-BI lipid uptake from DiI-HDL. CHO ldlA[mSR-BI] cells, DiI-HDL uptake fluorescence, 3 h; 100 = double the neutral-control signal. activation, % at 12.5 µM. 0.096% of 320,000 active;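 active means mean replicate activation of at least 60% and every replicate at or above 60%; inconclusive means mean or all-replicate condition met, but not both; inactive means mean below 60% and not all replicates reaching 60%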
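System: LDL receptor-deficient CHO ldlA cells overexpressing murine SR-BI | Timing: 3 h uptake period with compound, 37 °C | Medium: HEPES-buffered (25 mM, pH 7.4) F12 plus 0.5% BSA | Dosing: Single-point compound dose | Signal: Bottom-read fluorescence, 550/595 nm | Read-out: Retained DiI signal reflecting DiI-HDL uptake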
AHR activator: activates the human aryl hydrocarbon receptor; activation, % at 5 µM; AHR-responsive luciferase reporter cells, luminescence; 2.5% of 320,000 active; P35869; in the data active means activation above about 47%
SR-BI DiI inh: mouse SR-BI HDL lipid transfer inhibition; Q61009; ldlA[mSR-BI] CHO cells, DiI-HDL uptake fluorescence, 3 h; inhibition, % at 12.5 µM; 0.96% of 320,000 active; AID 488896;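 active means mean replicate inhibition of at least 70% and a set share of replicates each scoring 70 or more; inconclusive means meets just one of the two criteria; inactive means fails both criteria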
JMJD2C inh: human JMJD2C demethylase inhibition. AID 2099. 0.069% of 330,000 active. inhibition, % at 2.35 µM. GST-JMJD2C(1-420) H3K9me3 demethylation, DELFIA europium;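 active means more than half of a compound's replicate wells show inhibition beyond 50%, single wells judged on their own value; inconclusive means some, but no more than half, of replicates pass 50% inhibition; inactive means no replicate passes 50% inhibition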;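 further: signal counts dimethyl H3K9 product captured on neutravidin plate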
Target sequence (Q9H3R0 1-420 limits assumed): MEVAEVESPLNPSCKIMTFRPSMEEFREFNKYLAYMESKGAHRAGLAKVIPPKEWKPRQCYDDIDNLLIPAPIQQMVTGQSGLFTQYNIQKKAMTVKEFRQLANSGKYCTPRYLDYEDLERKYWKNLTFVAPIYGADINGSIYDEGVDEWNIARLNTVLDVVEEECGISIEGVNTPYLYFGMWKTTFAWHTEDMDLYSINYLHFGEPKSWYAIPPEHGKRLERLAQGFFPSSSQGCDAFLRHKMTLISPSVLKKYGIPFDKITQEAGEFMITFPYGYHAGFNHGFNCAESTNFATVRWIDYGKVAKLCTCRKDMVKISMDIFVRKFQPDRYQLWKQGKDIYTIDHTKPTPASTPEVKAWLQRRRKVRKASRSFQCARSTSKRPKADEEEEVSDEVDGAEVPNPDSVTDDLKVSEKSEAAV
FXN GAA850 act: activators of GAA850 frataxin (FXN) promoter | AID 540364 | 0.56% of 360,000 active | HEK293 lucGAA850 FXN promoter luciferase reporter, 24 h; percent of 10 µM SAHA response | activation, % at 6 µM;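 active means activation above the average of all compounds screened plus 3 SD, cutoff fixed separately per campaign, cut at about 7.5% in these data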
Of the large screens only hits and unclear results are named; the others gave an inactive call.

Cc1[nH]c2ccccc2c1-c1csc(NC(=O)CSCCO)n1	AHR activator 50
COc1cc(-c2noc(C)c2/C=C/c2cccc([N+](=O)[O-])c2)cc(OC)c1OC	SR-BI DiI inh 81
COC(=O)N/N=C\c1ccccc1OC/C=C/c1ccccc1	none (no result: AHR activator)
Cn1c(=O)c2c(nc(Oc3cccc(Br)c3)n2C)n(C)c1=O	AHR activator 47.9
C[C@H](CO)N1C[C@H](C)[C@@H](CN(C)C(=O)Nc2ccc(C(F)(F)F)cc2)Oc2c(NC(=O)CCC(F)(F)F)cccc2C1=O	SR-BI DiI inh 76.4
CC(NC(=O)c1cc(-c2ccncc2)nc2ccc(Cl)cc12)C1CCCO1 (stereo not drawn)	none
CCn1nc(NC(=O)c2ccco2)c2cc3cc(C)ccc3nc21	AHR activator 53
O=C(Cc1ccc(NS(=O)(=O)c2cccc(C(F)(F)F)c2)cc1)NCCN1CCOCC1	none
Cn1nc(-c2ccc(Cl)cc2)c2cc(C(=O)NCCCN3CCCC3)sc21	AHR activator 54, SR-BI DiI inh 76
CCOc1ccc(NC(=S)NNC(=S)Nc2cccc(C(F)(F)F)c2)cc1	SR-BI DiI inh 93.3
Cc1ccc(O)c(NC(=O)c2cc(-c3ccccc3)on2)c1	none
O=C(Cn1c2c(sc1=O)C1c3ccccc3OCC1CS2)Nc1ccc(Cl)cc1 (stereo not drawn)	none
CCCCC[C@H](O)/C=C/C1C(=O)C=C[C@H]1C/C=C\CCCC(=O)OC (stereo partly drawn)	FXN GAA850 act 8.2 (no result: AHR activator, JMJD2C inh)
O=C(COC(=O)c1ccc(Cl)nc1)Nc1ccc2c(c1)OCO2	none
O=C(CCNS(=O)(=O)c1ccccc1)OCc1nc2ccsc2c(=O)[nH]1	none
CCN(CC)S(=O)(=O)c1ccc(C(=O)NC(=S)N2CCN(c3ccccc3O)CC2)cc1	none (no result: SR-BI DiI-HDL act, AHR activator, SR-BI DiI inh, JMJD2C inh)
COC(=O)[C@]1(CC(C)C)N[C@H](c2ccc(SC3CCCCC3)c(OC)c2)[C@@H]2C(=O)N(C)C(=O)[C@@H]21	SR-BI DiI inh 75
COc1cc(NC(=O)CCc2nnc3ccc(N4CCN(C)CC4)nn23)cc(OC)c1	none
C/C(=N\Nc1c(Cl)c(Cl)nc(C(=O)O)c1Cl)c1ccc(O)cc1	AHR activator 50.0
Cc1cccc(N/C(N)=N/c2nc(C(F)(F)F)cc(C(F)(F)F)n2)c1	AHR activator 68.5
COC(=O)CNC(=O)c1cc(-c2ccncc2)nc2ccc(C)cc12	none (no result: FXN GAA850 act)
Cc1noc(C)c1COc1ccc(C(=O)N2CCC(C(N)=O)CC2)cc1	none
COc1ccccc1CNS(=O)(=O)CCNCCc1ccccc1	none (no result: AHR activator, JMJD2C inh)
COc1ccc(-c2cc(C(F)(F)F)n3nc(C(=O)Nc4c(C)n(C)n(-c5ccccc5)c4=O)cc3n2)cc1	SR-BI DiI inh 80 (no result: AHR activator, JMJD2C inh)
CCC(=O)Nc1nc2ccc(S(C)(=O)=O)cc2s1	none
CN(C(=O)COC(=O)c1ccc(Cl)cc1N)C1CCCCC1	none
O=C(Nc1ccc(O)cc1)C1CCCN1S(=O)(=O)c1ccc(F)cc1 (stereo not drawn)	AHR activator 79
C=C(C)C(=O)Nc1nnc(-c2cccs2)s1	none
COc1ccc(S(=O)(=O)Nc2ccc3c(c2)C(=O)N([C@H](C)CO)C[C@H](C)[C@H](CN(C)Cc2ccc(C(=O)O)cc2)O3)cc1	JMJD2C inh 51
CCOc1ccccc1Nc1nc(-c2sc(NC(=O)c3ccccc3)nc2C)cs1	AHR activator 72 (no result: SR-BI DiI-HDL act, SR-BI DiI inh, FXN GAA850 act)
O=C1CN(C(=O)CSc2nc(-c3ccccc3)cs2)c2ccccc2N1	AHR activator 58.2
COc1ccccc1NC(=O)c1sc(Cl)nc1C	AHR activator 70.2
CCOc1ccc(-c2nnc3ccc(SCC(=O)N4CCCCC4)nn23)cc1	none
COc1ccc(N2CC(NS(=O)(=O)c3cccs3)CC2=O)cc1 (stereo not drawn)	none
O=C(CNc1ccccc1)c1ccc([N+](=O)[O-])cc1	AHR activator 63
Cc1c(NC(=O)c2nn3c(C(F)(F)F)cc(-c4ccccc4)nc3c2Cl)c(=O)n(-c2ccccc2)n1C	none
Cc1nn2c(-c3ccccc3)ccnc2c1Br	AHR activator 74
CCOCCn1c2ccccc2c2nc3ccccc3nc21	none
O=C(COc1ccccc1F)Nc1ccc(S(=O)(=O)NCc2ccco2)cc1	none
COc1ccc(Oc2cn[nH]c2-c2ccc(OCC(=O)NN)cc2O)cc1	AHR activator 58.3
COc1ccccc1/C=N/NC(=O)c1ccc(N(C)S(=O)(=O)c2ccccc2)cc1	SR-BI DiI inh 84
Nc1ccc(-c2cc3ccccc3oc2=O)cc1	none
Oc1oc(-c2ccccc2)nc1C=NCc1ccncc1	AHR activator 69.6
COc1cc2c(cc1NC(=O)CSc1nc3ccc(C)cc3[nH]1)oc1ccccc12	AHR activator 57 (no result: SR-BI DiI-HDL act, SR-BI DiI inh, FXN GAA850 act)
Cn1nc(-c2ccc(Cl)cc2)c2cc(C(=O)N3CCCC3)sc21	AHR activator 50
Cc1cccc(OCC(=O)N(C)CC(=O)Nc2cccc(F)c2)c1C	none
Cc1[nH]c2ccccc2c1/C=N/NC(=O)c1cc(-c2ccccc2)n[nH]1	AHR activator 59
O=C(OCC(=O)N1CCCC1)c1c2c(nc3ccccc13)CCCCC2	none
CCOC(=O)NC(=O)c1cn(CCNCCO)c(=O)[nH]c1=O	none
CNC(=O)c1cc(Oc2ccc(NC(=O)Nc3ccc(Cl)c(C(F)(F)F)c3)cc2)ccn1	none (no result: JMJD2C inh)
COc1cc(C2Nc3cccc4cccc(c34)N2)cc(OC)c1O	none
CC1Cn2c(nc(=O)c3c2NCN(CCc2ccccc2)C3)S1 (stereo not drawn)	none
CC(C)NC(=O)c1ccc(N(Cc2ccc(Cl)cc2)S(C)(=O)=O)cc1	none
COc1ccc(-c2csc(Nc3cc(C)ccn3)n2)cc1C	none
Cc1nnc(N2C(=O)c3cccc4cccc(c34)C2=O)s1	AHR activator 68.0
COc1ccc2c(=O)c3c(=O)n(CCc4ccccc4)c(C(C)C)nc3oc2c1	none (no result: SR-BI DiI-HDL act, SR-BI DiI inh)
CCOc1ccc(-c2nnc3ccc(SCC(=O)Nc4nc5ccccc5s4)nn23)cc1	AHR activator 73.3
O=C/C(=C\Nc1ccc(Br)cc1)c1nc2ccccc2o1	AHR activator 49.0
C=Cc1ccc(N=Cc2c(O)ccc3ccccc23)cc1	SR-BI DiI inh 75.1
Cc1ccc(C(=O)Nc2ccc(C(=O)N/N=C/c3ccccn3)cc2)cc1	SR-BI DiI inh 76
CC1Cc2c([nH]c3ccccc23)C2c3ccccc3CN12 (stereo not drawn)	AHR activator 57
CCSc1ccc([C@@H]2[C@@H]3C(=O)N(C)C(=O)[C@@H]3[C@]3(C(=O)OC)CCCCN23)cc1OC	SR-BI DiI-HDL act 67 (no result: JMJD2C inh)
Cc1ccc(OCCNC(=O)c2cc(C(=O)NCCOc3ccc(C)cc3)cc([N+](=O)[O-])c2)cc1	SR-BI DiI inh 71
NNc1nc2c(-c3cccc(C(F)(F)F)c3)nnn2c2ccccc12	none (no result: AHR activator)
CCOc1ccc(N(CC(=O)NCCc2ccccc2)C(=O)CCC(=O)Nc2cc(C)ccn2)cc1	none
NC(=S)N/N=C/c1c[nH]c2ccc(OCc3ccccc3)cc12	AHR activator 70.9, SR-BI DiI inh inconclusive
C/C(=N\NC(=O)Nc1ccccc1)c1ccc2ccccc2c1	AHR activator 70
